Key:
Mus musculus [1] = assay: Trypanocidal Activity at I.C.E. value 0.44 when administered subcutaneously.; format: functional
How it was run: (§1)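 Blood-stage T. rhodesiense infection came from a standard inoculum lethal to all untreated mice. Drug was given by subcutaneous injection to groups of five mice. Survival beyond 30 days counted as cure. […] Sub-curative doses scored 0, and data were normalized at each dose.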

Mus musculus [2] = assay: Trypanocidal Activity at I.C.E. value 0.25 when administered perorally.; format: functional
Mus musculus [3] = assay: Trypanocidal Activity at I.C.E. value 0.44 when administered perorally.; format: functional
Mus musculus [4] = assay: Trypanocidal Activity at I.C.E. value 0.90 when administered subcutaneously.; format: functional
Mus musculus [5] = assay: Trypanocidal Activity at I.C.E. value 0.64 when administered perorally.; format: functional
Mus musculus [6] = assay: Trypanocidal Activity at I.C.E. value 0.39 when administered subcutaneously.; format: functional; how it was run: as §1
[7] = system: Trypanosoma brucei rhodesiense; assay: In Vitro measurement of inhibition of Leucine uptake in cell culture of Trypanosoma rhodesiense.; format: functional; settings: read-out: ID50 (the source's name)
How it was run: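 Trypanosomes harvested from infected rats, cultured 3 h with several concentrations of drug, usually 0.1–100 µg/mL. Radiolabeled L-leucine uptake measured. ID50 is the concentration in µg/mL giving 50% inhibition of incorporation.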

[8] = system: Trypanosoma brucei rhodesiense; assay: In Vitro measurement of inhibition of thymidine uptake in cell culture of Trypanosoma rhodesiense.; format: functional; settings: read-out: ID50 (the source's name)
How it was run: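 Parasites harvested from infected rats and incubated 3 h across a drug concentration series, usually 0.1–100 µg/mL. Incorporation of radiolabeled thymidine measured. ID50 is the concentration (µg/mL) producing 50% inhibition.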

Mus musculus [9] = assay: Trypanocidal Activity at I.C.E. value 0.71 when administered subcutaneously.; format: functional
How it was run: (§2)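 Mice, in groups of five per dose, were given a standard inoculum of blood-stage T. rhodesiense that is lethal to all untreated controls, then dosed subcutaneously. Usually 11 dose levels were used (2^n × 0.42 mg/kg).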

Mus musculus [10] = assay: Trypanocidal Activity at I.C.E. value 0.32 when administered perorally.; format: functional
Mus musculus [11] = assay: Trypanocidal Activity at I.C.E. value 0.24 when administered subcutaneously; format: functional; how it was run: as §1
Mus musculus [12] = assay: Trypanocidal Activity at I.C.E. value 0.48 when administered perorally.; format: functional
Mus musculus [13] = assay: Fraction of mice that were cured after oral administration at a dose of 424 mg/kg and I.C.E. value of 0.84; format: functional
Mus musculus [14] = assay: Fraction of mice that were cured after oral administration at a dose of 53 mg/kg and I.C.E. value of 0.84; format: functional
Mus musculus [15] = assay: Fraction of mice that were cured after oral administration at a dose of 6.6 mg/kg and I.C.E. value of 0.84; format: functional
Mus musculus [16] = assay: Fraction of mice that were cured after subcutaneous administration at a dose of 0.42 mg/kg and I.C.E. value of 0.54; format: functional
Mus musculus [17] = assay: Fraction of mice that were cured after subcutaneous administration at a dose of 0.83 mg/kg and I.C.E. value of 0.54; format: functional
Mus musculus [18] = assay: Fraction of mice that were cured after subcutaneous administration at a dose of 1.67 mg/kg and I.C.E. value of 0.54; format: functional
Mus musculus [19] = assay: Fraction of mice that were cured after subcutaneous administration at a dose of 106 mg/kg and I.C.E. value of 0.54; format: functional
Mus musculus [20] = assay: Fraction of mice that were cured after subcutaneous administration at a dose of 13 mg/kg and I.C.E. value of 0.54; format: functional
Mus musculus [21] = assay: Fraction of mice that were cured after oral administration at a dose of 26 mg/kg and I.C.E. value of 0.84; format: functional
Mus musculus [22] = assay: Fraction of mice that were cured after oral administration at a dose of 3.3 mg/kg and I.C.E. value of 0.84; format: functional
Mus musculus [23] = assay: Fraction of mice that were cured after oral administration at a dose of 0.42 mg/kg and I.C.E. value of 0.84; format: functional
Mus musculus [24] = assay: Trypanocidal Activity at I.C.E. value 0.54 when administered subcutaneously.; format: functional; how it was run: as §1
Mus musculus [25] = assay: Fraction of mice that were cured after subcutaneous administration at a dose of 424 mg/kg and I.C.E. value of 0.54; format: functional
Mus musculus [26] = assay: Fraction of mice that were cured after subcutaneous administration at a dose of 53 mg/kg and I.C.E. value of 0.54; format: functional
Mus musculus [27] = assay: Fraction of mice that were cured after subcutaneous administration at a dose of 6.6 mg/kg and I.C.E. value of 0.54; format: functional
Mus musculus [28] = assay: Curative activity of the Compound after Subcutaneous administration at a dose of 6.6 mg/kg and I.C.E. value of 0.54 for 30 days; 5/5; format: functional
Mus musculus [29] = assay: Curative activity of the Compound after oral administration at a dose of 106 mg/kg ( T-Toxic)and I.C.E. value of 0.49 for 30 days; 5/5; format: functional
Mus musculus [30] = assay: Curative activity of the Compound after oral administration at a dose of 13 mg/kg and I.C.E. value of 0.49 for 30 days; 2/5; format: functional
Mus musculus [31] = assay: Curative activity of the Compound after oral administration at a dose of 212 mg/kg ( T-Toxic)and I.C.E. value of 0.49 for 30 days; 5/5; format: functional
Mus musculus [32] = assay: Fraction of mice that were cured after subcutaneous administration at a dose of 212 mg/kg and I.C.E. value of 0.54; format: functional
Mus musculus [33] = assay: Fraction of mice that were cured after subcutaneous administration at a dose of 26 mg/kg and I.C.E. value of 0.54; format: functional
Mus musculus [34] = assay: Fraction of mice that were cured after subcutaneous administration at a dose of 3.3 mg/kg and I.C.E. value of 0.54; format: functional
Mus musculus [35] = assay: Curative activity of the Compound after Subcutaneous administration at a dose of 3.3 mg/kg and I.C.E. value of 0.54 for 30 days; 24/25; format: functional
Mus musculus [36] = assay: Curative activity of the Compound after Subcutaneous administration at a dose of 0.42 mg/kg and I.C.E. value of 0.54 for 30 days; 2/5; format: functional
Mus musculus [37] = assay: Curative activity of the Compound after Subcutaneous administration at a dose of 0.83 mg/kg and I.C.E. value of 0.54 for 30 days; 27/30; format: functional
Mus musculus [38] = assay: Curative activity of the Compound after oral administration at a dose of 424 mg/kg ( T-Toxic)and I.C.E. value of 0.49 for 30 days; 10/10; format: functional
Mus musculus [39] = assay: Curative activity of the Compound after oral administration at a dose of 53 mg/kg ( T-Toxic) and I.C.E. value of 0.49 for 30 days; 5/5; format: functional
Mus musculus [40] = assay: Curative activity of the Compound after Subcutaneous administration at a dose of 1.67 mg/kg and I.C.E. value of 0.54 for 30 days; 10/10; format: functional
Mus musculus [41] = assay: Curative activity of the Compound after Subcutaneous administration at a dose of 13 mg/kg and I.C.E. value of 0.54 for 30 days; 10/10; format: functional
Mus musculus [42] = assay: Curative activity of the Compound after Subcutaneous administration at a dose of 26 mg/kg ( T-Toxic) and I.C.E. value of 0.54 for 30 days; 11/15; format: functional
Mus musculus [43] = assay: Fraction of mice that were cured after oral administration at a dose of 0.83 mg/kg and I.C.E. value of 0.84; format: functional
Mus musculus [44] = assay: Fraction of mice that were cured after oral administration at a dose of 1.67 mg/kg and I.C.E. value of 0.84; format: functional
Mus musculus [45] = assay: Fraction of mice that were cured after oral administration at a dose of 13 mg/kg and I.C.E. value of 0.84; format: functional
Mus musculus [46] = assay: Fraction of mice that were cured after oral administration at a dose of 212 mg/kg and I.C.E. value of 0.84; format: functional
Mus musculus [47] = assay: Curative activity of the Compound after oral administration at a dose of 26 mg/kg and I.C.E. value of 0.49 for 30 days; 10/10; format: functional
Mus musculus [48] = assay: Fraction of mice that were cured after oral administration at a dose of 106 mg/kg and I.C.E. value of 0.49
Mus musculus [49] = assay: Trypanocidal Activity at I.C.E. value 0.53 when administered subcutaneously.; format: functional; how it was run: as §1
Mus musculus [50] = assay: Trypanocidal Activity at I.C.E. value 0.16 when administered perorally.; format: functional
Mus musculus [51] = assay: Trypanocidal Activity at I.C.E. value 0.31 when administered subcutaneously.; format: functional; how it was run: as §1
Mus musculus [52] = assay: Trypanocidal Activity at I.C.E. value 0.77 when administered subcutaneously.; format: functional; how it was run: as §2

Br.CC/N=C(\NCC)N/N=C/c1ccc(OCc2cn3ccccc3[n+]2C)cc1.[Br-]
CD50 (Mus musculus [1]): 0.8 mg/kg
CD50 (Mus musculus [2]): 106 mg/kg

Br.Cc1cccc2n1cc(/C=C/c1ccc(/C=N/NC(=N)N3CCCC3)cc1)[n+]2C.[Br-]
CD50 (Mus musculus [3]): 53 mg/kg
CD50 (Mus musculus [4]): 0.4 mg/kg

Br.C[n+]1c(-c2ccc(/C=N/NC(=N)N3CCCC3)cc2)cn2ccccc21.[Br-]
CD50 (Mus musculus [5]): 6.6 mg/kg
CD50 (Mus musculus [6]): 0.06 mg/kg
IC50 [7]: 0.6 µg/mL
IC50 [8]: 0.6 µg/mL

Br.CCCCNC(=N)N/N=C/c1ccc(-c2cn3ccc(C)cc3[n+]2C)cc1.[Br-]
CD50 (Mus musculus [9]): 0.4 mg/kg
CD50 (Mus musculus [10]): 26 mg/kg

Br.C/N=C(/N/N=C/c1ccc(-c2cn3ccccc3[n+]2C)cc1)SC.[Br-]
CD50 (Mus musculus [11]): 26 mg/kg

C[n+]1c(-c2ccc(/C=N/NC(=N)N)cc2)cn2ccccc21.Cc1ccc(S(=O)(=O)O)cc1.Cc1ccc(S(=O)(=O)[O-])cc1
CD50 (Mus musculus [12]): 26 mg/kg
Fraction cured (Mus musculus [13]): 1
Fraction cured (Mus musculus [14]): 1
Fraction cured (Mus musculus [15]): 0
Fraction cured (Mus musculus [16]): 0.4
Fraction cured (Mus musculus [17]): 0.9
Fraction cured (Mus musculus [18]): 1
Fraction cured (Mus musculus [19]): 0
Fraction cured (Mus musculus [20]): 1
Fraction cured (Mus musculus [21]): 1
Fraction cured (Mus musculus [22]): 0
Fraction cured (Mus musculus [23]): 0
CD50 (Mus musculus [24]): 0.8 mg/kg
Fraction cured (Mus musculus [25]): 0
Fraction cured (Mus musculus [26]): 0
Fraction cured (Mus musculus [27]): 1
Survivors (Mus musculus [28]): 5
Survivors (Mus musculus [29]): 5
Survivors (Mus musculus [30]): 2
Survivors (Mus musculus [31]): 5
Fraction cured (Mus musculus [32]): 0
Fraction cured (Mus musculus [33]): 0.73
Fraction cured (Mus musculus [34]): 0.96
Survivors (Mus musculus [35]): 24
Survivors (Mus musculus [36]): 2
Survivors (Mus musculus [37]): 27
Survivors (Mus musculus [38]): 10
Survivors (Mus musculus [39]): 5
Survivors (Mus musculus [40]): 10
Survivors (Mus musculus [41]): 10
Survivors (Mus musculus [42]): 11
Fraction cured (Mus musculus [43]): 0
Fraction cured (Mus musculus [44]): 0
Fraction cured (Mus musculus [45]): 0.4
Fraction cured (Mus musculus [46]): 1
Survivors (Mus musculus [47]): 10
Fraction cured (Mus musculus [48]): 1

Br.Cc1ccn2cc(-c3ccc(/C=N/NC(=N)N4CCOCC4)cc3)[n+](C)c2c1.[Br-]
CD50 (Mus musculus [49]): 0.4 mg/kg

Br.C[n+]1ccccc1COc1ccc(/C=N/NC2=NCCCN2)cc1.[Br-]
CD50 (Mus musculus [50]): 212 mg/kg
CD50 (Mus musculus [51]): 6.6 mg/kg

Br.Cc1ccc2n(c1)cc(/C=C/c1ccc(/C=N/NC(=N)N3CCCC3)cc1)[n+]2C.[Br-]
CD50 (Mus musculus [52]): 0.4 mg/kg

— ChEMBL document CHEMBL1124947, “Cationic antiprotozoal drugs. Trypanocidal activity of 2-(4'-formylphenyl)imidazo[1,2-a]pyridinium guanylhydrazones and related derivatives of quaternary heteroaromatic compounds” (J Med Chem, 1990)
